Only some compounds are listed: those with a hit (about 1.3% of all), similar ones and a draw of the others.
NR2E3 ag-1: inhibitors of NR2E3-RetCOR corepressor binding, primary screen, NR2E3 agonist project, biochemical, TR-FRET, GST-NR2E3, biotin-RetCOR; Photoreceptor-specific nuclear receptor (Homo sapiens), Q9Y5X4; 1536-well; inhibition of corepressor binding, % at 4.78 µM; hit rate 0.12% among 320,000; AID 2300, 2010;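 active means percent inhibition above the cutoff of mean plus 3 SD of all tested compounds, set per screening campaign, cut at about 20% in these data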;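 further: 0% = DMSO wells and 100% = biotin wells as full block of FRET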
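Material: NR2E3–RetCOR corepressor complex / Amount: 1.35 nM GST-NR2E3 / Medium: Tris pH 7.5 / Compound: single nominal compound dose of 4.8 µM / Incubation: 5 h at 4 °C / Technique: TR-FRET, Eu(K)-anti-GST donor, streptavidin-D2 acceptor, ex 340, em 617/671 nm / Read-out basis: percent loss of FRET ratio relative to control wells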
EP2 mod: EP2 receptor modulators, cAMP readout, primary screen, cell-based, HTRF cAMP, PGE2 stimulation | Prostaglandin E2 receptor EP2 subtype (Homo sapiens), P43116 | hit rate 0.83% among 260,000 | induction, % at 25 µM | EP2-expressing cells, cAMP HTRF FRET, PGE2 co-stimulation;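 active means compounds whose cAMP rise, as percent of the full-agonist control response, exceeds 60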;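 further: rat C6 glioma line stably carrying human EP2 under a CMV promoter; the protocol text gives 20 µM as final concentration; 100% = response of wells given 1 µM PGE2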
EP2 antag: human EP2 receptor antagonists, primary screen, TR-FRET cAMP, C6 glioma cells | Prostaglandin E2 receptor EP2 subtype (Homo sapiens), P43116 | C6 glioma cells expressing human EP2; cells stimulated with saturating PGE2 | inhibition, % at 25 µM | hit rate 0.52% among 260,000;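 active means percent inhibition above 40 after rounding to a whole number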;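 further: rat C6 glioma host cells with rolipram phosphodiesterase inhibitor present; the protocol text gives 20 µM as final concentration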
JMJD2C inh: inhibitors of GASC-1 histone demethylase, primary screen, biochemical, fluorescence, DELFIA europium | AID 2099, 2009 | Lysine-specific demethylase 4C (Homo sapiens), Q9H3R0 | hit rate 0.069% among 330,000 | GST-JMJD2C(1-420) H3K9me3 demethylation | inhibition, % at 2.35 µM;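 active means more than half of a compound's replicate wells show inhibition beyond 50%, single wells judged on their own value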;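 further: signal counts dimethyl H3K9 product captured on neutravidin plate; 0% = median of DMSO wells and 100% = 0.3 times that DMSO median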
Furin inhibitor: human furin inhibitors, primary screen, biochemical, fluorescence intensity; inhibition, % at 20 µM or 30 µM; AID 463115, 2010; P09958; purified furin, fluorogenic substrate cleavage; hit rate 0.061% among 220,000; in the data active means inhibition above about 25%
Target sequence (P09958 108-714 limits assumed): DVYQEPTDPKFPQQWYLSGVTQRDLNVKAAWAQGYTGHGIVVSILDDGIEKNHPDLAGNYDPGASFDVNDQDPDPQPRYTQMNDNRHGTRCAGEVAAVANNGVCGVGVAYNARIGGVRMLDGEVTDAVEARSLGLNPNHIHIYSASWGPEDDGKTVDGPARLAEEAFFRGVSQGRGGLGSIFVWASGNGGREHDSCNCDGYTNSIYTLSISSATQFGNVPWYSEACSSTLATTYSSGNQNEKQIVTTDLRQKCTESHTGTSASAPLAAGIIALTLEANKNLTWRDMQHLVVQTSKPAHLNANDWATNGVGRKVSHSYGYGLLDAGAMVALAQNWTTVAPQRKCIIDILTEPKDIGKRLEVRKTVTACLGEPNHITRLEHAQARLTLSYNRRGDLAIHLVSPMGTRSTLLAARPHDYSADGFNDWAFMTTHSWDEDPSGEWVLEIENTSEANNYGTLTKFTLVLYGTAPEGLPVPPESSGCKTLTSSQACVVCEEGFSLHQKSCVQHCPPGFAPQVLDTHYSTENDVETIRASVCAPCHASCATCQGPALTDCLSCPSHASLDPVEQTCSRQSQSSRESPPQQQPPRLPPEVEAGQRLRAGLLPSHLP
NR2E3 ag-2: NR2E3 agonists in two-hybrid cells, primary screen, cell-based, luminescence, CHO-S, Gal4-NCOR/VP16-NR2E3; hit rate 0.35% among 360,000; luciferase; Photoreceptor-specific nuclear receptor (Homo sapiens), Q9Y5X4; inhibition of corepressor binding, % at 3.98 µM; AID 602229, 2012;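 active means inhibition above the mean of all tested compounds plus 3 SD, cut at about 70% in these data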;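 further: 0% = DMSO with NR2E3 transfected cells and 100% = cells lacking NR2E3 construct; higher means lower luciferase signal from less NR2E3 corepressor binding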
NR2E3 ag conf: NR2E3 agonist confirmation in cells, cell-based, luminescence, CHO-S two-hybrid | shares compounds with NR2E3 ag-2 | CHO-S mammalian two-hybrid NR2E3-NCOR, luciferase luminescence | inhibition, % at 3.98 µM | hit rate 51% among 2,300;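 active means average inhibition above a cutoff equal to the mean inhibition of all tested compounds plus one SD, cut at about 70% in these data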;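 further: 0% = DMSO in NR2E3 cells and 100% = DMSO in cells lacking NR2E3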
GAL4-VP16 luc: GAL4-VP16 reporter modulators, confirmation, counter-screen for NR2E3 agonist project, cell-based, luminescence, CHO-S, high throughput. shares compounds with NR2E3 ag-2. CHO-S GAL4-VP16 luciferase reporter. inhibition, % at 3.98 µM. hit rate 29% among 2,300. AID 624379, 2012;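 active means mean inhibition above a cutoff equal to the average over all tested compounds plus one standard deviation, cut at about 70% in these data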;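 further: luciferase from a UAS reporter driven by GAL4-VP16 transactivation; 0% = DMSO with VP16-transfected cells and 100% = DMSO with cells lacking VP16; higher means less reporter light so more repression of VP16 activity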
An asterisk follows results filed as active; · = no result given.

SMILES	NR2E3 ag-1	EP2 mod	EP2 antag	JMJD2C inh	Furin inhibitor	NR2E3 ag-2	NR2E3 ag conf	GAL4-VP16 luc
CC(=O)Nc1ccc(OCC(O)CN2CCN(C)CC2)cc1 (stereo unspecified)	·	1.9	7.5	·	·	·	·	·
CC1=C/C(=N\NC(=S)Nc2cccnc2)CC(C)(C)C1	·	-20.7	5.8	-7.6	-2.1	80.2*	-24.6	0.7
Cc1cccc(C(=O)N[C@H](C(=O)Nc2ncc(C)s2)C(C)C)c1	0.9	-18.9	6.7	7.9	-27.8	85.0*	98.3*	22.7
COc1c(Cl)cc(C(=O)Nc2ccc(N3CCN(C(C)=O)CC3)cc2)cc1Cl	·	-23.1	12.0	·	·	·	·	·
O=C1COc2ccc(S(=O)(=O)NCC3COCCO3)cc2N1 (stereo unspecified)	·	-15.2	4.0	·	·	·	·	·
c1ccc2c(c1)nc(N1CCOCC1)c1ccccc12	-1.2	21.0	6.0	-3.3	-22.6	-29.3	·	·
CO/N=C/c1ccc(N2CCN(C(=O)c3ccc(Cl)cc3Cl)CC2)c([N+](=O)[O-])c1	0.6	-41.4	6.2	1.0	-8.8	76.1*	91.2*	76.4*
CCc1c(C)nc2nc(SCc3ccccc3Cl)[nH]n2c1=O	-3.3	·	·	2.7	·	68.8	84.2*	61.0
CC1CCN(S(=O)(=O)c2ccc([N+](=O)[O-])cc2)CC1	-2.8	·	·	-3.5	·	-21.8	·	·
Cc1cc(NC(=O)CSc2nc3c(sc4ccccc43)c(=O)n2CCCN2CCOCC2)n[nH]1	1.8	-3.8	2.6	7.1	2.5	72.3*	96.2*	19.7
NC(=S)NN=C1c2ccccc2-c2ccccc21	3.5	·	·	16.4	·	72.2*	-3.6	-10.9
Cc1cccc(N2CCN(CC(=O)N3CCOCC3)CC2)c1C	·	11.2	9.2	·	·	·	·	·
O=C(NCCO)C(=O)c1c(-c2ccc(Cl)cc2)cc2ccccn12	1.4	-6.4	5.7	-10.1	3.5	-8.7	·	·
Cc1cc(C(=O)CC#N)c(C)n1-c1ccc(OC(F)F)cc1	0.3	19.5	9.9	-2.7	-25.5	9.5	·	·
c1ccc(CCNc2nc(-c3ccccn3)nc3ccccc23)cc1	0.1	-31.9	20.1	-6.4	6.9	103.2*	99.8*	84.6*
COc1ccc2c(c1)C(O)CC1(CCN(CC(O)c3ccc(C)cc3)CC1)O2 (stereo unspecified)	·	-46.5	5.4	·	·	·	·	·
CCCCCOc1ccc(Br)cc1CSC(=N)N	·	12.0	3.1	-8.4	-5.3	61.5	89.6*	59.5
Cc1ccc(NC(=S)N(Cc2ccco2)Cc2cc3cccc(C)c3[nH]c2=O)c(C)c1	·	31.0	4.4	·	·	·	·	·
C#Cc1cccc(Nc2nc(NCc3ccccc3)nc3ccsc23)c1	·	·	·	·	·	61.2	84.2*	44.3
COc1ccc(/C=N/c2sc3c(c2C#N)CCC(C)C3)c(OC)c1 (stereo unspecified)	·	0.7	8.0	·	·	·	·	·
Cc1cc2ccc(C)c(C)c2nc1SCC(=O)c1cccs1	-1.7	14.4	7.8	3.9	-19.6	-10.3	·	·
Cc1cc(C(F)(F)F)c2c(NCC3=Cc4ccccc4OC3)n[nH]c2n1	·	-64.2	·	·	·	·	·	·
CN(c1ccccc1)S(=O)(=O)c1cccc(NC(=O)c2ccncc2)c1	-2.9	-9.6	6.9	-7.5	-24.9	53.5	37.6	45.1
COc1cc2c(cc1CN1CCc3sccc3C1C)OCO2 (stereo unspecified)	·	10.3	1.3	·	·	·	·	·
CC(=O)N1c2ccc(S(=O)(=O)NCCc3ccccc3)cc2CC1C (stereo unspecified)	-0.8	·	·	2.4	·	72.9*	54.9	50.2

Assay outcomes from PubChem BioAssay.
